Laboratory results from ChEMBL document CHEMBL4382201 (J Med Chem, 2018).
In brackets after ≈: the same amount, converted by molar mass. Activity calls are given as the source filed them. The rule behind the calls is not given here.

Key:
dsDNA [1] = assay: Induction of DNA-interstanded-cross-link formation in [32P]-labeled 49-mer duplex DNA (unknown origin) at 1 mM in absence of H2O2 after 16 hrs by PAGE relative to control; type: functional
Method in brief: (§1)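 A 32P-labelled 49-mer, annealed with 1.5 equiv complement (65 °C for 3 min in 10 mM potassium phosphate pH 7, 100 mM NaCl, then slow cooling), was used at 1.0 µM before final dilution. Duplex was mixed with compound (final 1 mM), NaCl and potassium phosphate pH 8, with or without H2O2. Incubation 16 h at room temperature, formamide quench, then 20% denaturing PAGE.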

MDA-MB-468 [2] = assay: Growth inhibition of human MDA-MB-468 cells after 48 hrs by […]; type: functional, cell-based; conditions: MDA-MB-468, 48 h
dsDNA [3] = assay: Induction of DNA-interstanded-cross-link formation in [32P]-labeled 49-mer duplex DNA (unknown origin) at 1 mM in presence of H2O2 after 16 hrs by PAGE relative to control; type: functional; method in brief: as §1
[4] = Solubility of the compound in PBS buffer at 10 mM at pH 7.4 by UV-based analysis; type: physicochemical
Method in brief: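 Compound (10 mM DMSO stock) was diluted into pH 7.4 buffer (ethanolamine/KH2PO4/potassium acetate/KCl) to a final 5% DMSO. After sonication and 18 h agitation the mixture was filtered and scanned by UV at 230-800 nm. Solubility was calculated from calibration plots made in 20% acetonitrile buffer, in quadruplicate, with solubility standards on each plate.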

[5] = system: Panel NCI-60 (60 carcinoma cell lines); assay: Growth inhibition of human NCI60 cells at 10 uM after 48 hrs by SRB assay relative to control; type: functional, cell-based
Method in brief: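 NCI-60 one-dose screen: cells exposed to 10 µM for 48 h at 37 °C, 5% CO2, 100% humidity. Percent growth is given relative to the no-drug control and the time-zero cell count.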

[6] = Drug level in DMSO-d6/PBS buffer treated with (3-(((2-Amino-3-methoxy-3-oxopropyl)thio)methyl)-4-(bis(2-chloroethyl)amino)phenyl)boronic Acid assessed as compound formation after 10 days in presence of GSH by IT-TOF mass analysis; type: physicochemical; conditions: 240 h
[7] = Drug level in DMSO-d6/PBS buffer treated with N,N-bis(2-chloroethyl)-4-(4,4,5,5-tetramethyl-1,3,2-dioxaborolan-2-yl)aniline assessed as compound formation after 10 days in presence of GSH by IT-TOF mass analysis; type: physicochemical; conditions: 240 h
[8] = Drug metabolism in PBS buffer assessed as 4-(bis(2-chloroethyl)amino)phenylboronic acid formation at pH 6 to 7 after 48 hrs
[9] = Drug metabolism in DMSO-d6/PBS buffer assessed as 2-((2-chloroethyl)(4-(4,4,5,5-tetramethyl-1,3,2-dioxaborolan-2-yl)phenyl)amino)ethanol formation after 10 days in presence of GSH by IT-TOF mass analysis
[10] = Drug metabolism in DMSO-d6/PBS buffer assessed as 4-(bis(2-chloroethyl)amino)phenylboronic acid formation after 10 days in presence of GSH by IT-TOF mass analysis
SR = assay: Growth inhibition of human SR cells after 48 hrs by SRB assay; type: functional
Method in brief: (§2)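 NCI-60 five-dose screen at 100 µM, 10 µM, 1 µM, 100 nM and 10 nM. Incubation 48 h at 37 °C, 5% CO2, 100% humidity. Growth was expressed relative to the no-drug control and to the time-zero cell number, and GI50 was derived from these values.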

MDA-MB-468 [11] = assay: Growth inhibition of human MDA-MB-468 cells after 48 hrs by SRB assay; type: functional; conditions: MDA-MB-468, 48 h; method in brief: as §2

Row | Compound | Activity (dsDNA [1]) [%] | IC50 (MDA-MB-468 [2]) [µM] | Activity (dsDNA [3]) [%] | growth inhibition (GI) [5] | further results
1 | N[C@@H](Cc1ccc(N(CCCl)CCCl)cc1)C(=O)O [MELPHALAN] | 4.9 | 48.7 |  |  | 
2 | O=C(O)CCCc1ccc(N(CCCl)CCCl)cc1 [CHLORAMBUCIL] | 5.7 | 34.4 |  |  | 
3 | CC1(C)OB(c2ccc(N(CCCl)CCCl)c([N+](=O)[O-])c2)OC1(C)C | 1.5 to 15 | 92.8 | < 9 | inactive | solubility [4]: 380 µM (≈ 148 µg/mL)
4 | COC(=O)C1CSCc2cc(B(O)O)ccc2N(CCO)CCN1 (stereo not given) |  |  |  |  | Drug uptake [6]: Active
5 | N[C@H](Cc1cn(Cc2cc(B(O)O)ccc2N(CCCl)CCCl)c2ccccc12)C(=O)O | 1.5 to 15 |  | < 65 | inactive | 
6 | CC1(C)OB(c2ccc(N(CCO)CCCl)cc2)OC1(C)C |  |  |  |  | Drug uptake [7]: Active
7 | COC(=O)C(CSCc1cc(B2OC(C)(C)C(C)(C)O2)ccc1N(CCCl)CCCl)NC(=O)OC(C)(C)C (stereo not given) | < 5 |  |  | inactive | 
8 | CC1(C)OB(c2ccc(N(CCCl)CCCl)cc2)OC1(C)C | 1.5 to 15 | 24.6 | < 65 |  | Drug metabolism [8]: Metabolite detected; Drug metabolism [9]: Metabolite detected; Drug metabolism [10]: Metabolite detected; GI50 (SR): 0.63 µM; GI50 (MDA-MB-468 [11]): 1.6 µM; solubility [4]: 167 µM (≈ 57.5 µg/mL)
